# Results as given in ChEMBL document CHEMBL3526063, “Metabolism and pharmacokinetics of JM6 in mice: JM6 is not a prodrug for Ro-61-8048” (Drug Metab Dispos, 2012).
# Key:
# [1] = target: Kynurenine 3-monooxygenase (Mus musculus, UniProt Q91WN4); experiment: Inhibition of C57BL/6J mouse KMO assessed as 3-hydroxykynurenine formation preincubated for 5 mins using 100 uM kynurenine as substrate by LC-MS/MS analysis
# Summary of the method: (§1)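 Liver mitochondrial KMO preparation (mouse C57 BL/6J, rat Wistar, human) at 0.3 mg protein/mL in 100 mM potassium phosphate pH 7.4 with 200 µM NADPH, 0.4 U/mL G6PDH, 3 mM glucose 6-phosphate. Compound pre-incubated 5 min at 25°C, then 100 µM kynurenine added; 40 min (rodent) or 60 min (human). Stopped with TCA; 3-hydroxykynurenine by LC-MS/MS. IC50 from 8-point 3-fold dilutions (top 3 or 30 µM), triplicates, n≥2 runs.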
# [2] = target: Kynurenine 3-monooxygenase (Homo sapiens, UniProt O15229); experiment: Inhibition of human KMO assessed as 3-hydroxykynurenine formation preincubated for 5 mins using 100 uM kynurenine as substrate by LC-MS/MS analysis; summary of the method: as §1
# Sequence of Kynurenine 3-monooxygenase (Homo sapiens, UniProt O15229) (O15229 whole entry): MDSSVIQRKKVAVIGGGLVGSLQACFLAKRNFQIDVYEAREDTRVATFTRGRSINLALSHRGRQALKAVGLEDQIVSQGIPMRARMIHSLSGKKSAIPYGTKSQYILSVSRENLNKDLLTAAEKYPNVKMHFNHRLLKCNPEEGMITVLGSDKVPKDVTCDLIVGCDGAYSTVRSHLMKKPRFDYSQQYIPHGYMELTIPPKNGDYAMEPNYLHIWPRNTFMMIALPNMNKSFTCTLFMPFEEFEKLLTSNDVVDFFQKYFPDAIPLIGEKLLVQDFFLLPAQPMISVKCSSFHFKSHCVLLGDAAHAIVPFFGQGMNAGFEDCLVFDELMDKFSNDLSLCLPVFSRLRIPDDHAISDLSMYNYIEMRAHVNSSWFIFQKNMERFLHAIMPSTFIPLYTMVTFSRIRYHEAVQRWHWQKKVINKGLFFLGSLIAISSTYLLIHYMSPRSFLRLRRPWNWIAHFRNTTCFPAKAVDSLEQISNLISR
# [3] = target: Kynurenine 3-monooxygenase (Rattus norvegicus, UniProt O88867); experiment: Inhibition of Wistar rat KMO assessed as 3-hydroxykynurenine formation preincubated for 5 mins using 100 uM kynurenine as substrate by LC-MS/MS analysis; summary of the method: as §1
# Sequence of Kynurenine 3-monooxygenase (Rattus norvegicus, UniProt O88867) (O88867 whole entry): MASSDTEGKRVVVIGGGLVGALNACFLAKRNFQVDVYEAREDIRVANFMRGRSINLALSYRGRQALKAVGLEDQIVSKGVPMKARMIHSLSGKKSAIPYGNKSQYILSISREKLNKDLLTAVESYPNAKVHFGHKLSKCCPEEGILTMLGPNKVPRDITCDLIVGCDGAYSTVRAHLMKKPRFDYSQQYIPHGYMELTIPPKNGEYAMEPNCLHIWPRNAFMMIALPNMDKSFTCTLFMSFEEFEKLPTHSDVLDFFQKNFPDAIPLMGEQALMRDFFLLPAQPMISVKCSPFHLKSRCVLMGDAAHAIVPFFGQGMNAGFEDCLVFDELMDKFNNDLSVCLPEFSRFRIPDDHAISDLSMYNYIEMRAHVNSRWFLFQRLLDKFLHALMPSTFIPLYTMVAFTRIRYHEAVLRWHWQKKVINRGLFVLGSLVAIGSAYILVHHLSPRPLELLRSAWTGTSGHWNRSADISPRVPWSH
# Sequence of Kynurenine 3-monooxygenase (Mus musculus, UniProt Q91WN4) (Q91WN4 whole entry): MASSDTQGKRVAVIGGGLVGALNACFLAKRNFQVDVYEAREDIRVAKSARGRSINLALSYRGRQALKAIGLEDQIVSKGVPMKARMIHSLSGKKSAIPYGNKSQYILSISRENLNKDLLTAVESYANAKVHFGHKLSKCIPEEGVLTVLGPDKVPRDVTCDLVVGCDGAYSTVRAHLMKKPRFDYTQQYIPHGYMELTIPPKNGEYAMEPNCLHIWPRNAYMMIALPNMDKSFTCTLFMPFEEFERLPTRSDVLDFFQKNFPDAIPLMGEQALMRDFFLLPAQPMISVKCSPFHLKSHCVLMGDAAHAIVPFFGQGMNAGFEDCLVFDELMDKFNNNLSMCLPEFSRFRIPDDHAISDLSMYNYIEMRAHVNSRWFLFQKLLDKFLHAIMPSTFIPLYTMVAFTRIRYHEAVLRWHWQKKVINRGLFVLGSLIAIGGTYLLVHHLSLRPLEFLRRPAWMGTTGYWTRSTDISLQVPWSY
IC50 [1] [µM],IC50 [2] [µM],IC50 [3] [µM],SMILES
22,39,11,COc1ccc(S(=O)(=O)Nc2nc(-c3cccc([N+](=O)[O-])c3)c(CO)s2)cc1OC
27,17,10,COc1ccc(S(=O)(=O)Nc2nc(-c3cccc([N+](=O)[O-])c3)c(CN)s2)cc1OC
